The values that follow come from ChEMBL document CHEMBL4152384, “Pyrtriazoles, a Novel Class of Store-Operated Calcium Entry Modulators: Discovery, Biological Profiling, and in Vivo Proof-of-Concept Efficacy in Acute Pancreatitis” (J Med Chem, 2018).

The structures appear in SMILES notation. Activity calls are given as the source filed them. No cut-off for these calls is given here.

Holding throughout (type): cell-based
For assay [1], the system named is Jurkat. The experiment in a line: Induction of store-operated calcium entry in human Jurkat cells assessed as induction of store-operated calcium entry by measuring residual activity at 10 uM preincubated for 30 mins followed by tBhQ-mediated Ca2+ depletion and Ca2+ re-addition to extracellular solution measured for 600 secs by Fluo-4 AM-based fluorometric assay relative to control.

Assay [2] has as its target Short transient receptor potential channel 1 & 3/Stromal interaction molecule 1/Calcium release-activated calcium channel protein 1 (Homo sapiens) (UniProt Q96D31+Q13507+Q13586+P48995). The experiment in a line: Modulation of TRPC1/TRPC3/STIM1/Orai1 in HEK cells assessed as induction of store-operated calcium entry at 10 uM preincubated for 30 mins followed by tBhQ-mediated Ca2+ depletion and Ca2+ re-addition to extracellular solution measured for 800 secs by Fluo-4 AM-based fluorometric assay relative to control.

Assay [3] concerns the target Transient receptor potential cation channel subfamily M member 8 (Homo sapiens) (UniProt Q7Z2W7). Kind of assay: Antagonist activity at TRPM8 (unknown origin) expressed in HEK cells assessed as inhibition of menthol -mediated calcium increase at 10 uM by fura-2-based assay. Summed up:
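TRPM8-overexpressing Hek cells; calcium rise evoked by menthol (100 μM), test compounds at 10 μM; peak amplitude read out; mean ± SEM of 600 cells from 30 plates on four separate experimental days.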

The target in assay [4] is Stromal interaction molecule 1 & 2/Calcium release-activated calcium channel protein 1 (Mus musculus) (UniProt Q8BWG9+P70302+P83093). The experiment in a line: Modulation of STIM1/STIM2/Orai1 in mouse BV2 cells assessed as induction of store-operated calcium entry by measuring increase in peak amplitude at 0.3 to 10 uM preincubated for 30 mins followed by tBhQ-mediated Ca2+ depletion and Ca2+ re-addition to extracellular solution measured for 600 secs by Fluo-4 AM-based fluorometric assay relative to control.

Assay [5] addresses ORAI1/STIM1 (Homo sapiens) (UniProt Q96D31+Q13586). The experiment in a line: Modulation of Orai1/STIM1 (unknown origin) expressed in HEK cells assessed as potentiation of store-operated calcium currents in presence of 20 mM BAPTA and 150 nM Ca2+ containing internal solution by patch clamp assay relative to control. In general terms: In patch-clamp work, channel activity is measured electrically.

In assay [6] the target is Transient receptor potential cation channel subfamily V member 1 (Homo sapiens) (UniProt Q8NER1). The experiment in a line: Antagonist activity at TRPV1 (unknown origin) expressed in HEK cells assessed as inhibition of capsaicin-induced calcium increase at 10 uM by fura-2-based assay. The method, boiled down:
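TRPV1-overexpressing Hek cells; calcium rise evoked by capsaicin (100 nM), test compounds at 10 μM; peak amplitude read out; mean ± SEM of 600 cells from 30 plates on four separate experimental days.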

Chain of Short transient receptor potential channel 1 & 3/Stromal interaction molecule 1/Calcium release-activated calcium channel protein 1 (Homo sapiens) (P48995 whole entry partner): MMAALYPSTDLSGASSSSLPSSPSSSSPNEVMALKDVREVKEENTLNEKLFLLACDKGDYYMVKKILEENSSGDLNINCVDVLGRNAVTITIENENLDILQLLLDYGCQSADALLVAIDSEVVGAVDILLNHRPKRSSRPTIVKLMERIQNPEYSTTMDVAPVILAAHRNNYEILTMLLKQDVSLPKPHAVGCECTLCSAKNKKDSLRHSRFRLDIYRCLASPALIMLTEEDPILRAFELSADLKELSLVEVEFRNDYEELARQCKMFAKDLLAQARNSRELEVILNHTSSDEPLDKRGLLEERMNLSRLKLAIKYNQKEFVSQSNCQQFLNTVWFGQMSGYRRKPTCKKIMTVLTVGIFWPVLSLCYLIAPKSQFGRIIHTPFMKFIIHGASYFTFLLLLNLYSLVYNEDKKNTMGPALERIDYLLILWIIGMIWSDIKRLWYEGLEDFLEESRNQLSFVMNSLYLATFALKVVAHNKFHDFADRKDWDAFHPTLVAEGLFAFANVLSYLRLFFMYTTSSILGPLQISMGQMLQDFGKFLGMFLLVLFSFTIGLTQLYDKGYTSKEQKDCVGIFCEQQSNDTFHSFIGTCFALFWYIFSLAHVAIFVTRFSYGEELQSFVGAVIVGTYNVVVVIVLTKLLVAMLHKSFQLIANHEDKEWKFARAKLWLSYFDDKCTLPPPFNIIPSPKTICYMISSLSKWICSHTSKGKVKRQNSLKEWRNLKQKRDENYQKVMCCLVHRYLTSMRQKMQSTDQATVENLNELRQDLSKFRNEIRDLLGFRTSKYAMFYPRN
Chain of Short transient receptor potential channel 1 & 3/Stromal interaction molecule 1/Calcium release-activated calcium channel protein 1 (Homo sapiens) (Q13507 whole entry partner): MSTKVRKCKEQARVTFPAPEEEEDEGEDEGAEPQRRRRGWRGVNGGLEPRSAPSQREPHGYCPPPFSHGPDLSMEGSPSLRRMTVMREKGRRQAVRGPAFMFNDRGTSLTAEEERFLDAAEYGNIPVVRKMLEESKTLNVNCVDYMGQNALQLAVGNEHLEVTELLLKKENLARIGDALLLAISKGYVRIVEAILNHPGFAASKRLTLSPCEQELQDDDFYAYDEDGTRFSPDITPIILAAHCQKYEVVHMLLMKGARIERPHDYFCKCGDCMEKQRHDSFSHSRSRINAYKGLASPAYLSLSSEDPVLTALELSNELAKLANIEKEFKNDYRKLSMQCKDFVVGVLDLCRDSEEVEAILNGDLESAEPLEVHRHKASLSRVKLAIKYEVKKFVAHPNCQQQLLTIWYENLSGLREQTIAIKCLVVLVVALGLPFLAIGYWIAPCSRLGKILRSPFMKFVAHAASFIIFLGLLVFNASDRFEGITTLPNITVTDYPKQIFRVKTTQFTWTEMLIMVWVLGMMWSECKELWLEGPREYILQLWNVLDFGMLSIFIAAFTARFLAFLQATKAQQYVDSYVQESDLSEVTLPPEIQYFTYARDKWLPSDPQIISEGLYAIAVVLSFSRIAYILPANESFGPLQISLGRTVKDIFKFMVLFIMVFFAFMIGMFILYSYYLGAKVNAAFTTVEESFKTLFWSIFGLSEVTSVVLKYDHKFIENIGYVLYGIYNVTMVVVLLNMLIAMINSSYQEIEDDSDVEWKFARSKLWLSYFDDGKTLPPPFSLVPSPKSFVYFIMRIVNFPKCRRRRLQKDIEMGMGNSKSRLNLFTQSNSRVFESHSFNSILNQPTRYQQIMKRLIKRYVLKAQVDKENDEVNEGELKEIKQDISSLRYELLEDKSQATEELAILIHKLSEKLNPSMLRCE
Chain of Short transient receptor potential channel 1 & 3/Stromal interaction molecule 1/Calcium release-activated calcium channel protein 1 (Homo sapiens) (Q13586 23-685 partner limits assumed): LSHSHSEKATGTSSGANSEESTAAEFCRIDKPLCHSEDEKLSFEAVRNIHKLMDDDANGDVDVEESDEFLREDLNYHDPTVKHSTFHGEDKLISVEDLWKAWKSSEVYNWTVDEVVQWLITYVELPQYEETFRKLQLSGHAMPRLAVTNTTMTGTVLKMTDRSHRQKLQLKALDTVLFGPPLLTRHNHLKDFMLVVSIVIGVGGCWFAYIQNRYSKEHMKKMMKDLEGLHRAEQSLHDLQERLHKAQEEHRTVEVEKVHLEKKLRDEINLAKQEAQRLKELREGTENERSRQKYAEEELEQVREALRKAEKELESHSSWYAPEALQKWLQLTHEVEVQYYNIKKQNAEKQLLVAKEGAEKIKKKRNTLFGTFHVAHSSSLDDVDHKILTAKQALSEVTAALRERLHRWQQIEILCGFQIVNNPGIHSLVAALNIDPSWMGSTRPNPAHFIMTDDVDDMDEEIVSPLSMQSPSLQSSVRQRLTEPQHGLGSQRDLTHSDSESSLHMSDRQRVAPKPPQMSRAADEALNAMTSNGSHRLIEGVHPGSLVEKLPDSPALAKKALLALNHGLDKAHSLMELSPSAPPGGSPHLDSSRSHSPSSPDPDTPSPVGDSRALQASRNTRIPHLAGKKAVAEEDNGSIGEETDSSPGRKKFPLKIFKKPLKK
Chain of Short transient receptor potential channel 1 & 3/Stromal interaction molecule 1/Calcium release-activated calcium channel protein 1 (Homo sapiens) (Q96D31 whole entry): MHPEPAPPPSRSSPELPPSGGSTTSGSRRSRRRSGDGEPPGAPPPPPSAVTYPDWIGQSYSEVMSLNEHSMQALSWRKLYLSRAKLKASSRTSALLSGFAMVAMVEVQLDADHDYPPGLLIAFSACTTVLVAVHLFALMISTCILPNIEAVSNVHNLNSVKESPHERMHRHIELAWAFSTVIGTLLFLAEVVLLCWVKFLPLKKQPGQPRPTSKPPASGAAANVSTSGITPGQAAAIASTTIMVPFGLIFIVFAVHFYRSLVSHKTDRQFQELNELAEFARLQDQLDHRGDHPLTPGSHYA
Chain of Transient receptor potential cation channel subfamily V member 1 (Homo sapiens) (Q8NER1 whole entry): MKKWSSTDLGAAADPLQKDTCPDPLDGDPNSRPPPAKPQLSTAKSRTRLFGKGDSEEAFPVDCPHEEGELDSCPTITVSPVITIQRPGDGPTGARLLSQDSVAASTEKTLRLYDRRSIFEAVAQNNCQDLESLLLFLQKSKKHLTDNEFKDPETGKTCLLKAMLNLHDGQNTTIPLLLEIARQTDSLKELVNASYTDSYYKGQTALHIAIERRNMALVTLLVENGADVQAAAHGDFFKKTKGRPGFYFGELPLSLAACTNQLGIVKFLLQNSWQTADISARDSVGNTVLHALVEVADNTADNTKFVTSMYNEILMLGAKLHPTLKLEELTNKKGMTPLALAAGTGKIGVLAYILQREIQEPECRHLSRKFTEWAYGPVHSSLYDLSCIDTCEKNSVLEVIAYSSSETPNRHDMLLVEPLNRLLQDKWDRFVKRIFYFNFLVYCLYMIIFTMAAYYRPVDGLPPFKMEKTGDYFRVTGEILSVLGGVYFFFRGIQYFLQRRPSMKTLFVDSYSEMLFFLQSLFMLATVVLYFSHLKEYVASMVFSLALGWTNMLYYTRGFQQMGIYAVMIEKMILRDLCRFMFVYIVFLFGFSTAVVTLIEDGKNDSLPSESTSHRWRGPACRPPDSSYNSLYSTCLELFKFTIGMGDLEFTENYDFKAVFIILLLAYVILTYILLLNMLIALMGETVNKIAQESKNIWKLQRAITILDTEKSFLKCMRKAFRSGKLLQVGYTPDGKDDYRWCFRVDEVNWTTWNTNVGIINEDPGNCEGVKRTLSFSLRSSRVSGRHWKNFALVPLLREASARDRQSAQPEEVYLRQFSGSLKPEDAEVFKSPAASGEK
Chain of ORAI1/STIM1 (Homo sapiens) (Q13586 23-685 partner limits assumed): as the sequence (Q13586 23-685 partner limits assumed) above
Chain of ORAI1/STIM1 (Homo sapiens) (Q96D31 whole entry): as the sequence (Q96D31 whole entry) above
Chain of Transient receptor potential cation channel subfamily M member 8 (Homo sapiens) (Q7Z2W7 whole entry, looked up): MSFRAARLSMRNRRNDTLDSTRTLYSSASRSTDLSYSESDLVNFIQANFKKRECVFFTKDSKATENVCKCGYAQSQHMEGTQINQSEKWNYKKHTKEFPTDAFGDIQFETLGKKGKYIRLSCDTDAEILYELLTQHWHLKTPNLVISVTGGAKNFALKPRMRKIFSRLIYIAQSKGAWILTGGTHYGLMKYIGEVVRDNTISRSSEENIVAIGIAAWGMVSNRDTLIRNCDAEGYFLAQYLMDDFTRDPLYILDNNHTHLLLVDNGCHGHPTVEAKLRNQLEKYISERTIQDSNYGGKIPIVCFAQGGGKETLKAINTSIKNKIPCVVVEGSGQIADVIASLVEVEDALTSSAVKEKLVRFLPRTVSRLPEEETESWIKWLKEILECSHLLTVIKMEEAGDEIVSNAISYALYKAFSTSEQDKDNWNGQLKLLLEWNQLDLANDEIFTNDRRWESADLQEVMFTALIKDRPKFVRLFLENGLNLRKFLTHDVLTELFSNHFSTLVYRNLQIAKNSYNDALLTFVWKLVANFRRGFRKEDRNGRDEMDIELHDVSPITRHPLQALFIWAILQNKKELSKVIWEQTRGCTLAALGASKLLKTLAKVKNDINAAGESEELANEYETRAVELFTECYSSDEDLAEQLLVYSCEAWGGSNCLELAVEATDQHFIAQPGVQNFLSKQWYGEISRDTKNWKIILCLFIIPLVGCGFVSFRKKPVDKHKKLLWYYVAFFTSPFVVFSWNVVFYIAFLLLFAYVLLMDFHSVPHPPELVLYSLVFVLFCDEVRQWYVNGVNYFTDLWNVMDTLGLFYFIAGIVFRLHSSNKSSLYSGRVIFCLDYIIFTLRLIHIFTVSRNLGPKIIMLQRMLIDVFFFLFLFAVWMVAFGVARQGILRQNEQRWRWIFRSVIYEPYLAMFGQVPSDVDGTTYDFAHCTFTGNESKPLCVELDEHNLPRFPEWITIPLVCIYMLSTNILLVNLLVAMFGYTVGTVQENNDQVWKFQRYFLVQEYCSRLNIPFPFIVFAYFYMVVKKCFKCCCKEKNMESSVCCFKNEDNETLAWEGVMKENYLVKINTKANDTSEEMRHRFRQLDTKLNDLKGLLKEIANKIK

In the case of `O=C(O)c1ccc(-c2cn(-c3ccc(-n4nc(C(F)(F)F)cc4C(F)(F)F)cc3)nn2)cc1`, in assay [1], the Activity came out at 236%. Also, the outcome in assay [2] and in assay [4] was Active. Also, the inhibition result in assay [3] and in assay [6] was “inactive” in each case. Besides, the outcome in assay [5] was inactive.
